The text below walks through data of ChEMBL document CHEMBL4330096, “Discovery of potent and selective 5-azaindazole inhibitors of leucine-rich repeat kinase 2 (LRRK2) - Part 1” (Bioorg Med Chem Lett, 2019).

Assay [1] addresses MAP/microtubule affinity-regulating kinase 3 (Homo sapiens) (UniProt P27448). In words: Inhibition of MARK3 (unknown origin) at 1 uM relative to control. Put shortly: (§1)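 Single-concentration screen of each compound against a 59-protein-kinase panel, run at 10 µM or 1 µM. Activity relative to control is shown as a heat map across the panel.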
Assay [2] addresses Serine/threonine-protein kinase N2 (Homo sapiens) (UniProt Q16513). In words: Inhibition of PRK2 (unknown origin) at 1 uM relative to control. In outline: as §1
Assay [3] has as its target Serine/threonine-protein kinase pim-1 (Homo sapiens) (UniProt P11309). In words: Inhibition of PIM1 (unknown origin) at 1 uM relative to control. In outline:
as §1

The target in assay [4] is Ribosomal protein S6 kinase alpha-1 (Homo sapiens) (UniProt Q15418). Put plainly: Inhibition of RSK1 (unknown origin) at 1 uM relative to control. In outline:
as §1

The target of assay [5] is Mitogen-activated protein kinase 1 (Homo sapiens) (UniProt P28482). In words: Inhibition of ERK2 (unknown origin) at 1 uM relative to control. In outline: (§2)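 Single-point screen of each compound against a panel of 59 protein kinases, at 1 or 10 μM. The panel data are also summarised as a rescaled geometric mean selectivity score.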
The target of assay [6] is Ribosomal protein S6 kinase alpha-5 (Homo sapiens) (UniProt O75582). Put plainly: Inhibition of MSK1 (unknown origin) at 1 uM relative to control. In outline: as §1
Assay [7] deals with Insulin-like growth factor 1 receptor (Homo sapiens) (UniProt P08069). In words: Inhibition of IGF1R (unknown origin) at 1 uM relative to control. In outline:
as §2

Assay [8] has as its target Tyrosine-protein kinase Lck (Homo sapiens) (UniProt P06239). Put plainly: Inhibition of Lck (unknown origin) at 1 uM relative to control. Put shortly: as §2
For assay [9], the target named is T1, Serine/threonine-protein kinase D1 (Homo sapiens) (UniProt Q15139).
T1 sequence (whole entry): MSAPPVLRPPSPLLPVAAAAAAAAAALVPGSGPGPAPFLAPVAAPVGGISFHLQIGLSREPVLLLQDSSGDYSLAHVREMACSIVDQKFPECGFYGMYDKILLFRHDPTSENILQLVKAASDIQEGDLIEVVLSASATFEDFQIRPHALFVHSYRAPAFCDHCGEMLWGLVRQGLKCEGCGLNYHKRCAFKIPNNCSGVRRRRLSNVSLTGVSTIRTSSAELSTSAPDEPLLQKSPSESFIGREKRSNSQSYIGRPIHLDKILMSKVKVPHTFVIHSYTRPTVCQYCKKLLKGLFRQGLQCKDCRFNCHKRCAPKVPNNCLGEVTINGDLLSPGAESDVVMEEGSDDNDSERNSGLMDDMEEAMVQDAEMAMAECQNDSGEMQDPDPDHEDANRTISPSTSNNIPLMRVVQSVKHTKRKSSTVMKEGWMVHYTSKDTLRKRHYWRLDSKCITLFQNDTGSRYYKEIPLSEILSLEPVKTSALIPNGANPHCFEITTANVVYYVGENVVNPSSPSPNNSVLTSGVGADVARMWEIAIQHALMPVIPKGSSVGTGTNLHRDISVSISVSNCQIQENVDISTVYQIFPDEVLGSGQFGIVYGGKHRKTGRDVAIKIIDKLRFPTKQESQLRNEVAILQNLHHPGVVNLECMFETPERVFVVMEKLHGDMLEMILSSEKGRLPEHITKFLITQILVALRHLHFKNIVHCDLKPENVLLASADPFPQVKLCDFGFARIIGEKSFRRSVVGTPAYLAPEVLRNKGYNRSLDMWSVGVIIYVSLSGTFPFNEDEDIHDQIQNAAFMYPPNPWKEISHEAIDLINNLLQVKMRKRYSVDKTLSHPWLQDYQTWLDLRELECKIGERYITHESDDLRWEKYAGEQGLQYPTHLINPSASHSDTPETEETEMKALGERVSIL
Put plainly: Inhibition of PKD1 (unknown origin) at 1 uM relative to control. In outline: as §1

Assay [10] addresses T2, Serine/threonine-protein kinase Sgk1 (Homo sapiens) (UniProt O00141).
T2 sequence (whole entry): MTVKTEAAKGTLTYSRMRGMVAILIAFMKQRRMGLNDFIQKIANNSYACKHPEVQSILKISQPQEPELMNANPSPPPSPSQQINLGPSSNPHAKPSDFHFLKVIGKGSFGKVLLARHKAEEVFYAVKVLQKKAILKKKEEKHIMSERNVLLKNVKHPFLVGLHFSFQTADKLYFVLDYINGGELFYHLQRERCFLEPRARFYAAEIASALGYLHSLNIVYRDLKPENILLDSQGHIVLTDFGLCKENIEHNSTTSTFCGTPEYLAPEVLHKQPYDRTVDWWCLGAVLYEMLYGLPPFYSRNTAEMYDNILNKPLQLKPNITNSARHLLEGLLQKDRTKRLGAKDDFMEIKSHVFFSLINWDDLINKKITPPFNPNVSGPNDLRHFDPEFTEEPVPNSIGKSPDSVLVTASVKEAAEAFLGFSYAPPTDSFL
In words: Inhibition of SGK1 (unknown origin) at 1 uM relative to control. Put shortly: (§3)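 Single-concentration screen across a panel of 59 protein kinases, with each compound tested at one fixed concentration. The read-out is residual kinase activity relative to control. Panel results are also condensed into a rescaled geometric mean (RGM) selectivity score.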

For assay [11], the target named is Proto-oncogene tyrosine-protein kinase Src (Homo sapiens) (UniProt P12931). In words: Inhibition of Src (unknown origin) at 1 uM relative to control. In outline:
as §3

Assay [12] has as its target T3, Serine/threonine-protein kinase 3 (Homo sapiens) (UniProt Q13188).
T3 sequence (whole entry): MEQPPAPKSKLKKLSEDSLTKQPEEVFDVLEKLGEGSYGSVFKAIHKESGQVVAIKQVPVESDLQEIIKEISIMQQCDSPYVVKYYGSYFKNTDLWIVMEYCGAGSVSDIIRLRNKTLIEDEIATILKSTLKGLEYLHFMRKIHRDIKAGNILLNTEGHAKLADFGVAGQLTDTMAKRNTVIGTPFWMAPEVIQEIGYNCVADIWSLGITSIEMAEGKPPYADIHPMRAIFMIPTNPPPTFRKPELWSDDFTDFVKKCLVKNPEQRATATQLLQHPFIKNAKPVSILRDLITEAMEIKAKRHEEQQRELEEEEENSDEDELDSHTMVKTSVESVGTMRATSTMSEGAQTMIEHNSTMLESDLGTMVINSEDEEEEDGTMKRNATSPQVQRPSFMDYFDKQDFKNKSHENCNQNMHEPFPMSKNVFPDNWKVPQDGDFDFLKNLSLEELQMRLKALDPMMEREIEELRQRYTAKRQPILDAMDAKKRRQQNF
In words: Inhibition of MST2 (unknown origin) at 1 uM relative to control. Put shortly: as §1

The species entered for another assay is Homo sapiens. Put plainly: Inhibition of VEGFR (unknown origin) at 1 uM relative to control. In outline: as §3
Assay [13] has as its target Protein kinase C alpha type (Homo sapiens) (UniProt P17252). Put plainly: Inhibition of PKCa (unknown origin) at 1 uM relative to control. In outline:
as §1

Each structure is given as a SMILES string.

Serine/threonine-protein kinase pim-1 (Homo sapiens), sequence (P11309 whole entry, looked up): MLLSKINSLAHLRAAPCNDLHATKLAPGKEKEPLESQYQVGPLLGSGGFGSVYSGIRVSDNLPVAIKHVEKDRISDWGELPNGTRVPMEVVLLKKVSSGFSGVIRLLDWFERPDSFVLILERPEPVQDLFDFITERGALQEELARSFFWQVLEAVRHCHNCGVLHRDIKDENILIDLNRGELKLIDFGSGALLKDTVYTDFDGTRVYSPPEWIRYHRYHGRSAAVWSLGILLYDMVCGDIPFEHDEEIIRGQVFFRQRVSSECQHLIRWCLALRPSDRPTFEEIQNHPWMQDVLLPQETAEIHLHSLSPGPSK
Proto-oncogene tyrosine-protein kinase Src (Homo sapiens), sequence (P12931 2-536 limits assumed): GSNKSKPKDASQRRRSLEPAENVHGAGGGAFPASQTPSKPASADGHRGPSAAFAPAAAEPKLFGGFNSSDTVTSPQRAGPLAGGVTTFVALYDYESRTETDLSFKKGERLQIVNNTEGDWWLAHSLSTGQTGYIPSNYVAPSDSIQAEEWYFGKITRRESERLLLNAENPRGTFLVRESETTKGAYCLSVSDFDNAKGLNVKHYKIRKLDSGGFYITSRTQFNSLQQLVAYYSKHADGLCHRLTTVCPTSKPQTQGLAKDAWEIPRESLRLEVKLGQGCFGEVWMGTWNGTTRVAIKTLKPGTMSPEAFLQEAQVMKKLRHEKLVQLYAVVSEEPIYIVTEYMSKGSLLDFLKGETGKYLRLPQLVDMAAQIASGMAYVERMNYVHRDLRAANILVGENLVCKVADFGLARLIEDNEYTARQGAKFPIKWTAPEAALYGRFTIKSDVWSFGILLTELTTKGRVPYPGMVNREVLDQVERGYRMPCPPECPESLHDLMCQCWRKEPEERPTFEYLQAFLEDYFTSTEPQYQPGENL
Ribosomal protein S6 kinase alpha-1 (Homo sapiens), sequence (Q15418 whole entry): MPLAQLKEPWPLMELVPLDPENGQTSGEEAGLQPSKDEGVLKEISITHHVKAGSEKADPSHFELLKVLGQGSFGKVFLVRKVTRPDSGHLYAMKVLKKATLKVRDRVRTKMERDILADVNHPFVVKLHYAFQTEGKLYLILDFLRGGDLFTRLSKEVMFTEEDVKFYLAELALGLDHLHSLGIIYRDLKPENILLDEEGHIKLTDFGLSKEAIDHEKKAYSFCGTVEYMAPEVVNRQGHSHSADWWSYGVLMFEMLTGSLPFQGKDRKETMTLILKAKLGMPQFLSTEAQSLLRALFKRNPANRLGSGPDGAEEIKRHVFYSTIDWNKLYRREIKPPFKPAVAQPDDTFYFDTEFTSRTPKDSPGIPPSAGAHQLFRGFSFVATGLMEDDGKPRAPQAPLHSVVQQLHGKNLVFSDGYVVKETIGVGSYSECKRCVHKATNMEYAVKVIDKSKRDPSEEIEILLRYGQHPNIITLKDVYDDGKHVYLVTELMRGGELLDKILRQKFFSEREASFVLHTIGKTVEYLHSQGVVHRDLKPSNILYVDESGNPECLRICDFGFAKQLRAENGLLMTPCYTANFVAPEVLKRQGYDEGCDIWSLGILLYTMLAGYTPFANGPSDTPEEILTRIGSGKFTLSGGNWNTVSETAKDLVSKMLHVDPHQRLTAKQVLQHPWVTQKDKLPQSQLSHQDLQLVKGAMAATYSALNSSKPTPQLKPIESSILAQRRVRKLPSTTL
Mitogen-activated protein kinase 1 (Homo sapiens), sequence (P28482 whole entry): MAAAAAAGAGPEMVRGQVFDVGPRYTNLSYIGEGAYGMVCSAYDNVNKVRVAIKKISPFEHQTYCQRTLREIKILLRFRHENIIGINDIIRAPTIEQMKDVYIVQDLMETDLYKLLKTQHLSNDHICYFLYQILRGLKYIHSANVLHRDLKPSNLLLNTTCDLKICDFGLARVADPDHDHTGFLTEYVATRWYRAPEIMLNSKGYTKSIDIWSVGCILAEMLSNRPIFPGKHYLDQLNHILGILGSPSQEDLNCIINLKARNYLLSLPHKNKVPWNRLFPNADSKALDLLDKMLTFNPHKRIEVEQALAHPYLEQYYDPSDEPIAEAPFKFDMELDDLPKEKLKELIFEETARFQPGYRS
Insulin-like growth factor 1 receptor (Homo sapiens), sequence (P08069 31-736 limits assumed): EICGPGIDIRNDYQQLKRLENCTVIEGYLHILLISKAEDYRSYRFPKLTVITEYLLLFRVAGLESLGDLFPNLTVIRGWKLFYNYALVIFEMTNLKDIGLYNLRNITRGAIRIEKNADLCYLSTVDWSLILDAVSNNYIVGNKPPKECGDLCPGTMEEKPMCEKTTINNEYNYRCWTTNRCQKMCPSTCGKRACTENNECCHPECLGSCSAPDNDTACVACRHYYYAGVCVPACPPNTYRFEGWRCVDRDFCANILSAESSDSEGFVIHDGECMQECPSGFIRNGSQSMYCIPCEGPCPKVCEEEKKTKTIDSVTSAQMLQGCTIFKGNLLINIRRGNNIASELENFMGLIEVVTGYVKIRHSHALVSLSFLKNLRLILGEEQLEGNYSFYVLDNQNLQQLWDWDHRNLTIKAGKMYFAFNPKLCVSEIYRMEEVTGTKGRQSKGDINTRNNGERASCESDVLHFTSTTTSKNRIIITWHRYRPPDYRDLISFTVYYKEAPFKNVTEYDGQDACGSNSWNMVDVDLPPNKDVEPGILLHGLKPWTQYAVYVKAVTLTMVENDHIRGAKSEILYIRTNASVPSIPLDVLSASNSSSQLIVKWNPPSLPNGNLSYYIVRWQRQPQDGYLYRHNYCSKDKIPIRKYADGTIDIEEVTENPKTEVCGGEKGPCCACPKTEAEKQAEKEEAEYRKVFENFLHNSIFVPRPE
Insulin-like growth factor 1 receptor (Homo sapiens), sequence (P08069 741-1367 limits assumed): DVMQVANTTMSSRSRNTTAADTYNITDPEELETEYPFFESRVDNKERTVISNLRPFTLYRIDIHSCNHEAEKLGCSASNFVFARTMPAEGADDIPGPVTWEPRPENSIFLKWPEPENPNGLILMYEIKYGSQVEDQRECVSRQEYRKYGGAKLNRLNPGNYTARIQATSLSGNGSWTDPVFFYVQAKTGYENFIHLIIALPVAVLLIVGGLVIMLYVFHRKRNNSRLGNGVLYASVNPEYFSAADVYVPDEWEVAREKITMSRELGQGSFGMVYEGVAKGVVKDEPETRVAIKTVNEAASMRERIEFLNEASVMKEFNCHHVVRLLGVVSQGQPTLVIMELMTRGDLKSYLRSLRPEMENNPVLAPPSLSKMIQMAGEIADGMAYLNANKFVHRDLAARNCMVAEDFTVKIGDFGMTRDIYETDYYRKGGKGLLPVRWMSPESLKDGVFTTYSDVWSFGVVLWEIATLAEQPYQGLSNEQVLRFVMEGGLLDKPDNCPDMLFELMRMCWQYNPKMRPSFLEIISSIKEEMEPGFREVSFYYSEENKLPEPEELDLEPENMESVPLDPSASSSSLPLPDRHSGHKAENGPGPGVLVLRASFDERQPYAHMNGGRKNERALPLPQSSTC
Ribosomal protein S6 kinase alpha-5 (Homo sapiens), sequence (O75582 whole entry, looked up): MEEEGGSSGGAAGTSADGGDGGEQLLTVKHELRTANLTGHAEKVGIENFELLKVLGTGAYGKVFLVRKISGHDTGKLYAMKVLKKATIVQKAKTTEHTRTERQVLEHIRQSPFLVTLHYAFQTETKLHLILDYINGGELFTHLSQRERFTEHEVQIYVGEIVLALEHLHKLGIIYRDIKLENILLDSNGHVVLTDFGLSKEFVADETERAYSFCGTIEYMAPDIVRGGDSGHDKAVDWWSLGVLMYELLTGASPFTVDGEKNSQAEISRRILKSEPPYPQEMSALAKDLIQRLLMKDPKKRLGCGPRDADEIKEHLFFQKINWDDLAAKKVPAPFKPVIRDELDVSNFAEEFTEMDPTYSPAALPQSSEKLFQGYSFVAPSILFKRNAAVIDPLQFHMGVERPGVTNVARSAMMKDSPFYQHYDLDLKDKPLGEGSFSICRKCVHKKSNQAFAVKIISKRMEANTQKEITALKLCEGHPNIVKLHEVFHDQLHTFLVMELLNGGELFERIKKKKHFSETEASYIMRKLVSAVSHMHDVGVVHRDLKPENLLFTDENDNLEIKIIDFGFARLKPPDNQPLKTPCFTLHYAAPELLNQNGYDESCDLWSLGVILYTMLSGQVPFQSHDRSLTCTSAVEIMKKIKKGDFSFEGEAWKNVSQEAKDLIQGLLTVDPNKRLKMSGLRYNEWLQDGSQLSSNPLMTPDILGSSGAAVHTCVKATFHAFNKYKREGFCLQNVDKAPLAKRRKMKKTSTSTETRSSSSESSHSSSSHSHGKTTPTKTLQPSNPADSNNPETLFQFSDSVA
MAP/microtubule affinity-regulating kinase 3 (Homo sapiens), sequence (P27448 whole entry, looked up): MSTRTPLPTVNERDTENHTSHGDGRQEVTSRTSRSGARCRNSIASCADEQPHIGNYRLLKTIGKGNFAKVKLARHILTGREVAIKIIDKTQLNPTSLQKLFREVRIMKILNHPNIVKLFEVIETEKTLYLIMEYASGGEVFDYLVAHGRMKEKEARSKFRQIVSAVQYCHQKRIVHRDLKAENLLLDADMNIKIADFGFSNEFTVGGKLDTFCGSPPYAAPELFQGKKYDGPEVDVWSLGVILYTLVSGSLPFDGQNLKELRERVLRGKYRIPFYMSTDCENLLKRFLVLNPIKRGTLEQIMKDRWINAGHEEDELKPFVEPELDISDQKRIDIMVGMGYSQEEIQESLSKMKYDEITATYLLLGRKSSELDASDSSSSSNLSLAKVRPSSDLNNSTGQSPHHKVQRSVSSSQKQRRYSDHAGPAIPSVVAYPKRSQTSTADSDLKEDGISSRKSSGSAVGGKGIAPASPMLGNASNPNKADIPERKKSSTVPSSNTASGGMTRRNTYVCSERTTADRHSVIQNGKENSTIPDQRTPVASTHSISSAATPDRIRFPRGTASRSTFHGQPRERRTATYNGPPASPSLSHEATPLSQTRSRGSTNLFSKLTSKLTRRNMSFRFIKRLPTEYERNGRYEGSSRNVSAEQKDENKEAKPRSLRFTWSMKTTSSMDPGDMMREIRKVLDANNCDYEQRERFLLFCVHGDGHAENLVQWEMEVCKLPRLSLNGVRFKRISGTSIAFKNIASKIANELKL

As for `CC(C)n1cc(-c2n[nH]c3ccnc(OC4CCOCC4)c23)cn1`, the inhibition in assay [1] stood at 18%; in assay [2], 24%; in assay [3], 77%; in assay [4], 62%; in [5], 49%; in assay [6] it was 18%. The inhibition in assay [7] is 40%; in [8], 0%; in assay [9] it was 41%; in [10], 12%; in [11], 0%; in assay [12], 40%. The inhibition was 59% in the assay filed under Homo sapiens and 0% in assay [13].

On to `c1cc(-c2n[nH]c3ccnc(OC4CCOCC4)c23)cc(N2CCOCC2)n1`, for which the inhibition in assay [1] came to 0%; in [2], 0%; in assay [3], 34%; in assay [4], 3%; in assay [5], 51%; in assay [6], 0%. Besides, the inhibition in [7] was 11%; in [8], 8%; in [9], 7%; in [10] it was 0%; in assay [11], 0%; in [12], 7%. Moreover, the figures for the inhibition (in the assay filed under Homo sapiens; in [13]) were 2% and 0%, respectively.
